In brackets after ≈: the same amount, converted by molar mass.
Legend:
Aspergillus nidulans = assay: Antifungal activity against Aspergillus nidulans ATCC 38163 after 48 hrs by broth dilution method; format: functional; conditions: Aspergillus nidulans, ATCC 38163, 48 h
In short: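 A. nidulans run per CLSI M38-A2. PDA spores were filtered through glass wool and counted by hemocytometer. Test range 0.03–31.3 µg/mL in MOPS-buffered RPMI 1640 (pH 7.0), final 5 × 10^5 CFU/mL.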

Candida albicans [1] = assay: Antifungal activity against Candida albicans ATCC 10231 after 48 hrs by broth dilution method; format: functional; conditions: ATCC 10231, 48 h
Candida albicans [2] = assay: Antifungal activity against itraconazole and fluconazole resistant Candida albicans ATCC 90819 after 48 hrs by broth dilution method; format: functional; conditions: Candida albicans, ATCC 90819, 48 h
In short: (§1)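 CLSI M27-A3 broth microdilution with minor modifications. Overnight YPD culture grown at 35 °C, 200 rpm, adjusted to OD600 0.12, diluted in RPMI 1640 buffered to pH 7.0 with 0.165 M MOPS to a final 1–2 × 10^3 CFU/mL. Test compounds at 0.015–31.3 µg/mL, 48 h at 35 °C, DMSO <1.25%. […] Triplicate.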

Nakaseomyces glabratus = assay: Antifungal activity against Candida glabrata ATCC 2001 after 48 hrs by broth dilution method; format: functional, CBS 138; conditions: Nakaseomyces glabratus, CBS 138, 48 h
Candida albicans [3] = assay: Antifungal activity against Candida albicans ATCC 64124 after 48 hrs by broth dilution method; format: functional; conditions: Candida albicans, ATCC 64124, 48 h; in short: as §1
Pichia kudriavzevii = assay: Antifungal activity against Candida krusei ATCC 6258 after 48 hrs by broth dilution method; format: functional; conditions: Pichia kudriavzevii, ATCC 6258, 48 h
In short: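 Yeasts tested per CLSI M27-A3 with minor changes. An overnight YPD culture (35 °C, 200 rpm) was adjusted to OD600 0.12 and diluted in MOPS-buffered RPMI 1640 (pH 7.0) to a final 1–2 × 10^3 CFU/mL. Compounds 0.015–31.3 µg/mL, DMSO <1.25%.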

Candida parapsilosis = assay: Antifungal activity against Candida parapsilosis ATCC 22019 after 48 hrs by broth dilution method; format: functional; conditions: Lodderomyces parapsilosis, ATCC 22019, 48 h
Aspergillus terreus = assay: Antifungal activity against Aspergillus terreus ATCC MYA-3633 after 48 hrs by broth dilution method; format: functional; conditions: Aspergillus terreus, ATCC MYA-3633, 48 h
In short: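 Molds tested per CLSI M38-A2. Spores were harvested from sporulating PDA cultures by filtering through glass wool and counted on a hemocytometer. Serial dilutions (0.03–31.3 µg/mL) were made in RPMI 1640 buffered to pH 7.0 with 0.165 M MOPS, final inoculum 5 × 10^5 CFU/mL.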

Candida albicans [4] = assay: Antifungal activity against itraconazole and fluconazole resistant Candida albicans ATCC MYA-1003 after 48 hrs by broth dilution method; format: functional; conditions: Candida albicans, ATCC MYA-1003, 48 h; in short: as §1
Candida albicans [5] = assay: Antifungal activity against itraconazole and fluconazole resistant Candida albicans ATCC MYA-1237 after 48 hrs by broth dilution method; format: functional; conditions: Candida albicans, ATCC MYA-1237, 48 h; in short: as §1
Aspergillus flavus = assay: Antifungal activity against Aspergillus flavus ATCC MYA-3631 after 48 hrs by broth dilution method; format: functional; conditions: ATCC MYA-3631, 48 h
Candida albicans [6] = assay: Antifungal activity against itraconazole and fluconazole susceptible Candida albicans ATCC MYA-2876 after 48 hrs by broth dilution method; format: functional; conditions: Candida albicans, ATCC MYA-2876, 48 h
Candida albicans [7] = assay: Antifungal activity against itraconazole and fluconazole susceptible Candida albicans ATCC MYA-2310 after 48 hrs by broth dilution method; format: functional; conditions: Candida albicans, ATCC MYA-2310, 48 h
[8] = Aqueous solubility of the compound; format: physicochemical; conditions: buffer
[9] = Solubility of the compound in DMSO; format: physicochemical
Candida albicans [10] = assay: Antifungal activity against Candida albicans ATCC 10231 after 48 hrs in the presence of 10% FBS by broth dilution method; format: functional; conditions: ATCC 10231, 48 h

| SMILES | MIC (Aspergillus nidulans) | MIC (Candida albicans [1]) | MIC (Candida albicans [2]) | MIC (Nakaseomyces glabratus) | MIC (Candida albicans [3]) | MIC (Pichia kudriavzevii) | MIC (Candida parapsilosis) | MIC (Aspergillus terreus) | MIC (Candida albicans [4]) | MIC (Candida albicans [5]) | MIC (Aspergillus flavus) | MIC (Candida albicans [6]) | MIC (Candida albicans [7]) | solubility [8] | solubility [9] | MIC (Candida albicans [10]) |
| --- | --- | --- | --- | --- | --- | --- | --- | --- | --- | --- | --- | --- | --- | --- | --- | --- |
| CCCCCN1CCNCC1 | > 200 µM | > 200 µM | > 200 µM | > 200 µM | > 200 µM | > 200 µM | > 200 µM | > 200 µM | > 200 µM | > 200 µM | > 200 µM | > 200 µM | > 200 µM |  |  |  |
| CC[C@H](C)C[C@H](C)CCCCCCCCC(=O)N[C@H]1C[C@@H](O)[C@@H](NCCN)NC(=O)[C@@H]2[C@@H](O)CCN2C(=O)[C@H]([C@H](O)CCN)NC(=O)[C@H]([C@H](O)[C@@H](O)c2ccc(O)cc2)NC(=O)[C@@H]2C[C@@H](O)CN2C(=O)[C@H]([C@@H](C)O)NC1=O [CASPOFUNGIN] | > 25.8 µM | 0.8 µM (≈ 0.875 µg/mL) | 0.1 µM (≈ 0.109 µg/mL) | 0.05 µM (≈ 0.0547 µg/mL) | 0.2 µM (≈ 0.219 µg/mL) | 0.4 µM (≈ 0.437 µg/mL) | 1.6 µM (≈ 1.75 µg/mL) | > 25.8 µM | 0.4 µM (≈ 0.437 µg/mL) | 0.2 µM (≈ 0.219 µg/mL) | > 25.8 µM | 0.05 µM (≈ 0.0547 µg/mL) | 0.1 µM (≈ 0.109 µg/mL) |  |  |  |
| CCCCCCCCCCCCCN1CCNCC1 | 3.6 µM (≈ 0.967 µg/mL) | 3.6 µM (≈ 0.967 µg/mL) | 3.6 µM (≈ 0.967 µg/mL) | 1.8 µM (≈ 0.483 µg/mL) | 3.6 µM (≈ 0.967 µg/mL) | 3.6 µM (≈ 0.967 µg/mL) | 7.2 µM (≈ 1.93 µg/mL) | 7.2 µM (≈ 1.93 µg/mL) | 7.2 µM (≈ 1.93 µg/mL) | 7.2 µM (≈ 1.93 µg/mL) | 7.2 µM (≈ 1.93 µg/mL) | 7.2 µM (≈ 1.93 µg/mL) | 7.2 µM (≈ 1.93 µg/mL) | Soluble | Soluble |  |
| CCCCCCCCCCCCCCN1CCOCC1 | > 110 µM | > 110 µM | > 110 µM | > 110 µM | > 110 µM | > 110 µM | > 110 µM | > 110 µM | > 110 µM | > 110 µM | > 110 µM | > 110 µM | > 110 µM |  |  |  |
| CCCCCCCCCN1CCN(CC(O)(Cn2cncn2)c2ccc(F)cc2F)CC1 (stereo unspecified) | 2.2 µM (≈ 0.989 µg/mL) | 2.2 µM (≈ 0.989 µg/mL) | 17.6 µM (≈ 7.91 µg/mL) | 8.8 µM (≈ 3.96 µg/mL) | 17.6 µM (≈ 7.91 µg/mL) | 2.2 µM (≈ 0.989 µg/mL) | 0.55 µM (≈ 0.247 µg/mL) | 4.4 µM (≈ 1.98 µg/mL) | 35.2 µM (≈ 15.8 µg/mL) | 35.2 µM (≈ 15.8 µg/mL) | 1.1 µM (≈ 0.495 µg/mL) | 8.8 µM (≈ 3.96 µg/mL) | 35.2 µM (≈ 15.8 µg/mL) |  |  |  |
| CCCCCCCCN1CCNCC1 | > 158 µM | > 158 µM | > 158 µM | > 158 µM | > 158 µM | > 158 µM | > 158 µM | > 158 µM | > 158 µM | > 158 µM | > 158 µM | > 158 µM | > 158 µM |  |  |  |
| C[C@@H]1[C@H](O)[C@@H](C)/C=C/C=C/C=C/C=C/C=C/C=C/C=C/[C@H](O[C@@H]2O[C@H](C)[C@@H](O)[C@H](N)[C@@H]2O)C[C@@H]2O[C@](O)(C[C@@H](O)C[C@@H](O)[C@H](O)CC[C@@H](O)C[C@@H](O)CC(=O)O[C@H]1C)C[C@H](O)[C@H]2C(=O)O [AMPHOTERICIN B] |  |  | 1.1 µM (≈ 1.02 µg/mL) |  |  |  |  |  |  |  |  |  |  |  |  | 7.8 µg/mL |
| CN1CCNCC1 [METHYLPIPERAZINE] | > 312 µM | > 312 µM | > 312 µM | > 312 µM | > 312 µM | > 312 µM | > 312 µM | > 312 µM | > 312 µM | > 312 µM | > 312 µM | > 312 µM | > 312 µM |  |  |  |
| CCCCCCCCCCCN1CCNCC1 | 64.8 µM (≈ 15.6 µg/mL) | 32.4 µM (≈ 7.79 µg/mL) | 32.4 µM (≈ 7.79 µg/mL) | 32.4 µM (≈ 7.79 µg/mL) | 32.4 µM (≈ 7.79 µg/mL) | 32.4 µM (≈ 7.79 µg/mL) | 32.4 µM (≈ 7.79 µg/mL) | 64.8 µM (≈ 15.6 µg/mL) | 64.8 µM (≈ 15.6 µg/mL) | 32.4 µM (≈ 7.79 µg/mL) | 130 µM (≈ 31.2 µg/mL) | 64.8 µM (≈ 15.6 µg/mL) | 32.4 µM (≈ 7.79 µg/mL) |  |  |  |
| OC(CNCCN1CCOCC1)(Cn1cncn1)c1ccc(F)cc1F (stereo unspecified) | > 85.2 µM | 85.2 µM (≈ 31.3 µg/mL) | > 85.2 µM | 85.2 µM (≈ 31.3 µg/mL) | 85.2 µM (≈ 31.3 µg/mL) | > 85.2 µM | 85.2 µM (≈ 31.3 µg/mL) | > 85.2 µM | > 85.2 µM | 85.2 µM (≈ 31.3 µg/mL) | > 85.2 µM | 85.2 µM (≈ 31.3 µg/mL) | > 85.2 µM |  |  |  |

— ChEMBL document CHEMBL4024783, “Alkylated Piperazines and Piperazine-Azole Hybrids as Antifungal Agents” (J Med Chem, 2018)
